{"source": "ChEMBL document CHEMBL1138093", "about": "“C-(4,5,6-trimethoxyindan-1-yl)methanamine: a mescaline analogue designed using a homology model of the 5-HT2A receptor” (J Med Chem, 2006)", "key": {"[1]": {"molecular_target": "T1, 5-hydroxytryptamine receptor 2A (Rattus norvegicus, UniProt P14842)", "T1 sequence (P14842 whole entry)": "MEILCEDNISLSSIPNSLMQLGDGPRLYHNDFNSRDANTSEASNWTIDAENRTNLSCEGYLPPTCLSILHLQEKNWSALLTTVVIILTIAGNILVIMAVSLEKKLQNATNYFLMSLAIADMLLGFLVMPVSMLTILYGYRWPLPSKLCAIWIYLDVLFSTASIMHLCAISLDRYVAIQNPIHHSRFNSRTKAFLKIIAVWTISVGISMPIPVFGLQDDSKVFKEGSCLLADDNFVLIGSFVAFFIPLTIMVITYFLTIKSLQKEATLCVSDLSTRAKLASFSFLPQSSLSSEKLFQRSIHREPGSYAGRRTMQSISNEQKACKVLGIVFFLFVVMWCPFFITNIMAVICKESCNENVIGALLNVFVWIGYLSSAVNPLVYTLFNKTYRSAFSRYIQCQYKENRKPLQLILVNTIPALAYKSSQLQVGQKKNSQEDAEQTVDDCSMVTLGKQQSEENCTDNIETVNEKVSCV", "assay": "Displacement of [125I]DOI from rat 5HT2A receptor", "how_it_was_run": "(§1)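 Stably transfected cells expressing rat 5-HT2A or 5-HT2C were serum-starved 5 h and pelleted. Binding used 50 mM Tris, 0.5 mM EDTA, 10 mM MgCl2, pH 7.4, incubated 60 min at 25 °C. Bound was separated by filtration onto PEI-soaked GF/B filters, then scintillation counting. Values came from competition curves.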"}, "[2]": {"molecular_target": "5-hydroxytryptamine receptor 2A (Rattus norvegicus) (UniProt P14842)", "sequence (P14842 whole entry)": "as above", "assay": "(§2) Activity at rat 5HT2A receptor assessed as 5-HT-stimulated IP3 accumulation", "format": "functional", "how_it_was_run": "(§3)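 Rat 5-HT2A-expressing stable cell line, seeded and assayed at 70% confluence. Cells were labeled 18-20 h with [3H]myoinositol at 1.0 µCi/mL, then pretreated 15 min with 10 µM pargyline/10 mM LiCl. Drug exposure was 30 min at 37 °C under 5% CO2. The assay was stopped with 10 mM formic acid, and [3H]inositol phosphates were isolated on Dowex-1 columns.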"}, "[3]": {"molecular_target": "T1, 5-hydroxytryptamine receptor 2A", "assay": "as §2", "format": "functional", "how_it_was_run": "as §3"}, "[4]": {"molecular_target": "T2, 5-hydroxytryptamine receptor 2C (Rattus norvegicus, UniProt P08909)", "T2 sequence (P08909 whole entry)": "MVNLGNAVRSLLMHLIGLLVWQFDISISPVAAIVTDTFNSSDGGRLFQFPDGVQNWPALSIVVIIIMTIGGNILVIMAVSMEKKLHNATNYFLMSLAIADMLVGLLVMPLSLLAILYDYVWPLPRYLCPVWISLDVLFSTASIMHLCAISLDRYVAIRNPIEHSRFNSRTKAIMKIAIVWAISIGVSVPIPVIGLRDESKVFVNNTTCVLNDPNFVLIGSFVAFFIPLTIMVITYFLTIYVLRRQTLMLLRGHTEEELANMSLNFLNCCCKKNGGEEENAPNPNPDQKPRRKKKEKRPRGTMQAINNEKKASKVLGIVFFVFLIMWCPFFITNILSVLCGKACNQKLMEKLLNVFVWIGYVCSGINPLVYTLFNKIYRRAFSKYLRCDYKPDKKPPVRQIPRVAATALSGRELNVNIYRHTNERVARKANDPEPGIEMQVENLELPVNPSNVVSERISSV", "assay": "Displacement of [125I]DOI from rat 5HT2C receptor", "how_it_was_run": "as §1"}, "Rattus norvegicus": {"species_on_record": "Rattus norvegicus", "assay": "Hallucinogenic activity in rat", "format": "functional", "details": "for ED50: Rattus norvegicus", "how_it_was_run": "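Rats were trained to discriminate saline from LSD tartrate (186 nmol/kg ip). The read-out was presses on the drug lever. […] At least 59% gave partial substitution.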"}}}
{"smiles": "COc1cc2c(c(OC)c1OC)CC[C@@H]2CN", "values": [{"measurement": "Ki", "setting": "[1]", "result": 1.12, "unit": "µM"}, {"measurement": "Activity", "setting": "[2]", "result": 59, "unit": "%"}, {"measurement": "EC50", "setting": "[3]", "result": "> 50", "unit": "µM"}]}
{"smiles": "COc1cc2c(c(OC)c1OC)CC[C@H]2CN", "values": [{"measurement": "Ki", "setting": "[1]", "result": 0.069, "unit": "µM"}, {"measurement": "Activity", "setting": "[2]", "result": 88, "unit": "%"}, {"measurement": "EC50", "setting": "[3]", "result": 3.2, "unit": "µM"}]}
{"smiles": "COc1cc2c(c(OC)c1OC)CCC2CN", "note": "(racemic)", "values": [{"measurement": "Ki", "setting": "[1]", "result": 0.13, "unit": "µM"}, {"measurement": "Ki", "setting": "[4]", "result": 0.06, "unit": "µM"}, {"measurement": "Activity", "setting": "[2]", "result": 83, "unit": "%"}, {"measurement": "EC50", "setting": "[3]", "result": 6.1, "unit": "µM"}, {"measurement": "ED5", "setting": "Rattus norvegicus", "result": 6.6, "unit": "µmol/kg"}]}
{"smiles": "CCN(CC)C(=O)[C@@H]1C=C2c3cccc4[nH]cc(c34)C[C@H]2N(C)C1", "note": "[LYSERGIDE]", "values": [{"measurement": "Activity", "setting": "[2]", "result": 20, "unit": "%"}, {"measurement": "ED50", "setting": "Rattus norvegicus", "result": 0.037, "unit": "µmol/kg"}]}
{"smiles": "COc1cc(CCN)cc(OC)c1OC", "note": "[MESCALINE]", "values": [{"measurement": "Ki", "setting": "[1]", "result": 0.36, "unit": "µM"}, {"measurement": "Ki", "setting": "[4]", "result": 0.38, "unit": "µM"}, {"measurement": "Activity", "setting": "[2]", "result": 86, "unit": "%"}, {"measurement": "EC50", "setting": "[3]", "result": 11.3, "unit": "µM"}, {"measurement": "ED50", "setting": "Rattus norvegicus", "result": 34, "unit": "µmol/kg"}]}
